Two molecules from ChEMBL document CHEMBL1128365, “S-(5'-deoxy-5'-adenosyl)-1-aminoxy-4-(methylsulfonio)-2-cyclopentene (AdoMao): an irreversible inhibitor of S-adenosylmethionine decarboxylase with potent in vitro antitrypanosomal activity” (J Med Chem, 1995) can be followed below.

The test system of assay [1] is HL-60. Put plainly: Polyamine levels in cultured HL60 cells on S-Adenosyl-methionine decarboxylase at the concentration of 0.1 uM. Format: functional, Homo sapiens. The gist of the method:
(§1)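 HL60 human promyelocytic leukemia cells exposed to inhibitor for 96 h, then sonicated. AdoMet-DC activity measured by the Anton and Kutny method. Intracellular putrescine, spermidine and spermine quantified by HPLC (Danzin method). Each value is the mean of two determinations.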

For assay [2], the system named is HL-60. In words: Polyamine levels in cultured HL60 cells on spermine at the concentration of 10.0 uM. Format: functional, Homo sapiens. The gist of the method:
as §1

Assay [3] deals with HL-60. In words: Polyamine levels in cultured HL60 cells on spermine at the concentration of 100.0 uM. Format: functional, Homo sapiens. The gist of the method: as §1
Assay [4] has as its system HL-60. Put plainly: Polyamine levels in cultured HL60 cells on spermine at the concentration of 50.0 uM. Format: functional, Homo sapiens. The gist of the method: as §1
For assay [5], the system named is HL-60. In words: Polyamine levels in cultured HL60 cells on S-Adenosyl-methionine decarboxylase at the concentration of 1.0 uM. Type of assay: functional, Homo sapiens. The gist of the method:
as §1

The test system of assay [6] is HL-60. Put plainly: Polyamine levels in cultured HL60 cells on S-Adenosyl-methionine decarboxylase at the concentration of 10.0 uM. Format: functional, Homo sapiens. Put shortly:
as §1

For assay [7], the system named is HL-60. Put plainly: Polyamine levels in cultured HL60 cells on S-Adenosyl-methionine decarboxylase at the concentration of 100.0 uM. Format: functional, Homo sapiens. The gist of the method:
as §1

In assay [8] the test system is HL-60. In words: Polyamine levels in cultured HL60 cells on S-Adenosyl-methionine decarboxylase at the concentration of 50.0 uM. Type of assay: functional, Homo sapiens. Put shortly:
as §1

For assay [9], the system named is HL-60. Put plainly: Polyamine levels in cultured HL60 cells on putrescine at the concentration of 0.1 uM. Type of assay: functional, Homo sapiens. Put shortly: as §1
For assay [10], the system named is HL-60. In words: Polyamine levels in cultured HL60 cells on putrescine at the concentration of 1.0 uM. Type of assay: functional, Homo sapiens. The gist of the method:
as §1

Assay [11] relates to HL-60. Put plainly: Polyamine levels in cultured HL60 cells on putrescine at the concentration of 10.0 uM. Type of assay: functional, Homo sapiens. The gist of the method:
as §1

Assay [12] deals with HL-60. In words: Polyamine levels in cultured HL60 cells on putrescine at the concentration of 100.0 uM. Format: functional, Homo sapiens. The gist of the method: as §1
For assay [13], the system named is HL-60. Put plainly: Polyamine levels in cultured HL60 cells on putrescine at the concentration of 50.0 uM. Type of assay: functional, Homo sapiens. The gist of the method: as §1
Assay [14] relates to HL-60. In words: Polyamine levels in cultured HL60 cells on spermidine at the concentration of 0.1 uM. Format: functional, Homo sapiens. Put shortly:
as §1

Assay [15] has as its system HL-60. In words: Polyamine levels in cultured HL60 cells on spermidine at the concentration of 1.0 uM. Format: functional, Homo sapiens. Put shortly:
as §1

The subject of assay [16] is HL-60. In words: Polyamine levels in cultured HL60 cells on spermidine at the concentration of 10.0 uM. Type of assay: functional, Homo sapiens. Put shortly: as §1
Assay [17] relates to HL-60. Put plainly: Polyamine levels in cultured HL60 cells on spermidine at the concentration of 100.0 uM. Type of assay: functional, Homo sapiens. The gist of the method:
as §1

In assay [18] the test system is HL-60. In words: Polyamine levels in cultured HL60 cells on spermidine at the concentration of 50.0 uM. Type of assay: functional, Homo sapiens. The gist of the method:
as §1

Assay [19] concerns HL-60. In words: Polyamine levels in cultured HL60 cells on spermine at the concentration of 0.1 uM. Format: functional, Homo sapiens. The gist of the method: as §1
For assay [20], the system named is HL-60. Put plainly: Polyamine levels in cultured HL60 cells on spermine at the concentration of 1.0 uM. Type of assay: functional, Homo sapiens. Put shortly:
as §1

The target in assay [21] is T1, S-adenosylmethionine decarboxylase proenzyme (Homo sapiens, UniProt P17707).
T1 sequence (P17707 whole entry): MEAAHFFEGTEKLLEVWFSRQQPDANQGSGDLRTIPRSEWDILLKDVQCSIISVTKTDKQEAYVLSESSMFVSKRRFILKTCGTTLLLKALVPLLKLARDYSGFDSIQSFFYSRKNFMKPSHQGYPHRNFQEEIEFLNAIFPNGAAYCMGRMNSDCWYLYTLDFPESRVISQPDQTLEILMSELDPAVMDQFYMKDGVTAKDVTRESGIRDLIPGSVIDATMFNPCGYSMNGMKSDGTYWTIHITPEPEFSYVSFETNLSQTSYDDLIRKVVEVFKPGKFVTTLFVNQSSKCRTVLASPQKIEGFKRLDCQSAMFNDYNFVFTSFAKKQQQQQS
In words: (§2) Compound was evaluated for the inhibitor constant against human S-adenosyl-L-methionine decarboxylase.

For assay [22], the target named is T2, S-adenosylmethionine decarboxylase proenzyme (Homo sapiens) (UniProt P17707).
T2 sequence (whole entry): T1 sequence (P17707 whole entry)
Described as §2.

In assay [23] the test system is Trypanosoma brucei brucei. Put plainly: Compound was evaluated for the inhibition of growth of Trypanosoma brucei. Format: functional, organism-based. Put shortly:
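T. brucei brucei bloodforms cultured in modified Iscove's medium, 3% CO2 in air, 37 °C, feeder layer-free. Inhibitor dissolved in medium; half the volume replaced daily with double-strength inhibitor. Growth read by daily cell counts, IC50 after 48 h. Alternatively: 24 h with inhibitor, wash, 24 h with 1.0 μCi [3H]hypoxanthine, filtration and scintillation counting. Mean of two determinations.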

Assay [24] deals with Trypanosoma brucei rhodesiense. Put plainly: Compound was evaluated for the inhibition of growth of brucei rhodesiense (KETRI 243). Format: functional, organism-based.
The subject of assay [25] is Trypanosoma brucei rhodesiense. Put plainly: Compound was evaluated for the percentage inhibition of growth of uM. Format: functional.
Assay [26] deals with S-adenosylmethionine decarboxylase (Escherichia coli) (UniProt P0A7F6). Put plainly: Compound was evaluated for the inhibitor against Escherichia coli S-adenosyl-L-methionine decarboxylase.
Assay [27] concerns the target T1, S-adenosylmethionine decarboxylase proenzyme. In words: (§3) compound was evaluated for the inhibitor constant against human S-adenosyl-L-methionine decarboxylase.
In assay [28] the target is T2, S-adenosylmethionine decarboxylase proenzyme (Homo sapiens). The assay is described as §3.
The target of assay [29] is S-adenosylmethionine decarboxylase (Escherichia coli) (UniProt P0A7F6). In words: compound was evaluated for the inhibitor against Escherichia coli S-adenosyl-L-methionine decarboxylase.

Chain of S-adenosylmethionine decarboxylase (Escherichia coli) (P0A7F6 whole entry, looked up): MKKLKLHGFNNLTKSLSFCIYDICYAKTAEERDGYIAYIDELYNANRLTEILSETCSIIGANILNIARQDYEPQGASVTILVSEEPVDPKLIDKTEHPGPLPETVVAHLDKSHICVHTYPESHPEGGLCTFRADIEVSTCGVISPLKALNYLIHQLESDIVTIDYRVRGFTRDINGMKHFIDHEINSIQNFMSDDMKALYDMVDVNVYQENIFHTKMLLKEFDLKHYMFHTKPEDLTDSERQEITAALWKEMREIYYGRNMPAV

As for `C[S+](C[C@H]1O[C@@H](n2cnc3c(N)ncnc32)[C@H](O)[C@@H]1O)C1C=CC(ON)C1.O=S(=O)(O)O.O=S(=O)([O-])O` (stereo not given in full), the Activity in the assay on HL-60 [1] stood at 355 pmol/h/mg; in the assay on HL-60 [2], 31.6 nM/mg; in the assay with HL-60 [3], 27 nM/mg; with HL-60 [4], 28 nM/mg; with HL-60 [5] it was 347 pmol/h/mg; with HL-60 [6], 293 pmol/h/mg. Also, the Activity came out at 489 pmol/h/mg with HL-60 [7]; 449 pmol/h/mg in the assay with HL-60 [8]; 0.71 nM/mg in the assay with HL-60 [9]; 0.94 nM/mg in the assay on HL-60 [10]; 0.71 nM/mg with HL-60 [11]; 0.94 nM/mg in the assay on HL-60 [12]. Further, the Activity in the assay with HL-60 [13] was determined as 0.79 nM/mg; with HL-60 [14], 7.9 nM/mg; in the assay on HL-60 [15] it was 10.1 nM/mg; in the assay on HL-60 [16], 8.4 nM/mg; with HL-60 [17], 16.1 nM/mg; with HL-60 [18] it was 11.2 nM/mg. The Activity in the assay on HL-60 [19] turned out to be 30.4 nM/mg; with HL-60 [20], 38.1 nM/mg. Moreover, the affinity in assay [21], expressed as Ki, was 19.6 µM. The maximal inactivation rate constant (kinact) (commonly the maximal first-order rate at which the target is inactivated) in [22] came to 0.115 min⁻¹; in assay [26] it was 0.015 min⁻¹. Besides, the IC50 (as a rule, the concentration that gives 50% inhibition) was found to be 0.9 µM in [23] and 10 µM in [24]. The Inhibition (commonly the relative decrease from the control value, in per cent) in assay [25] is listed as 49%.
Turning to `C[S+](C[C@H]1O[C@@H](n2cnc3c(N)ncnc32)[C@H](O)[C@@H]1O)[C@H]1C=C[C@H](ON)C1` (stereo not given in full), in assay [27], the Ki – broadly, the equilibrium dissociation constant of an inhibitor or competing ligand from its target – was found to be 21.2 µM. Besides, the values for the kinact in [28] and in [29] were 0.079 min⁻¹ and 0.025 min⁻¹, respectively. This molecule showed an IC50 in [23] of 10 µM.
